Values after ≈ are worked out from the molar mass of the structure shown.
Columns and labels:
[1] = Inhibition of Staphylococcus aureus thymidylate kinase assessed as effect on conversion of dTDP to dTMP by luciferin/luciferase reporter gene based assay
[2] = Inhibition of Streptococcus pneumoniae thymidylate kinase assessed as effect on conversion of dTDP to dTMP by luciferin/luciferase reporter gene based assay
Staphylococcus aureus [3] = test: Antimicrobial activity against methicillin and quinolone-resistant Staphylococcus aureus by broth microdilution method; type: functional
How it was run: (§1)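 MICs were determined against bacterial strains from the AstraZeneca collection. For S. aureus, MSQS means methicillin- and quinolone-sensitive, and MRQR means methicillin- and quinolone-resistant.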

Streptococcus pneumoniae = test: Antimicrobial activity against Streptococcus pneumoniae by broth microdilution method; type: functional
How it was run: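 Test organisms were strains from the AstraZeneca collection.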

Staphylococcus aureus [4] = test: Antimicrobial activity against methicillin and quinolone-sensitive Staphylococcus aureus by broth microdilution method; type: functional; how it was run: as §1
[5] = Partition coefficient, log D of the compound at pH 7.4 by shake flask method; details: octanol/water
Candida albicans = test: Toxicity against Candida albicans; type: organism-based
[6] = Toxicity against human A549 cells; type: cell-based; details: read-out: MIC
Thymidylate kinase = target: T1, Thymidylate kinase (Homo sapiens, UniProt P23919); test: Inhibition of human thymidylate kinase assessed as effect on ATP production by Escherichia coli DdlA and Malachite green reagent based assay
T1 sequence (P23919 whole entry): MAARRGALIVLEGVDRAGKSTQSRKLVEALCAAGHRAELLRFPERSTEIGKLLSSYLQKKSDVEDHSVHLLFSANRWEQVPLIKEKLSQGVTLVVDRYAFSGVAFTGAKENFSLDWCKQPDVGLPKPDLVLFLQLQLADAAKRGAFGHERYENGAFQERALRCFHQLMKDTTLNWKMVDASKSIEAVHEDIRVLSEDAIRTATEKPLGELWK

| Compound | IC50 [1] [nM] | IC50 [2] [nM] | MIC (Staphylococcus aureus [3]) [µg/mL] | MIC (Streptococcus pneumoniae) [µg/mL] | MIC (Staphylococcus aureus [4]) [µg/mL] | logD [5] | MIC (Candida albicans) [µg/mL] | MCC [6] [µg/mL] | IC50 (Thymidylate kinase) [nM] |
| --- | --- | --- | --- | --- | --- | --- | --- | --- | --- |
| COc1ccc(Oc2cccc(CN3CCCC(n4cc(C)c(=O)[nH]c4=O)C3)c2)cc1 (racemic) | 143000 | 9000 | – | – | – | – | – | – | – |
| Cc1cn([C@H]2CCCN(Cc3cccc(Oc4cccc(F)c4)c3)C2)c(=O)[nH]c1=O | 3200 | 400 | – | – | – | – | – | – | – |
| CCC[C@@H](c1ccc(C(=O)O)c(Oc2cccc(Cl)c2)c1)N1CCC[C@H](n2cc(C)c(=O)[nH]c2=O)C1 | 18 | 0.6 | 4 (≈ 7.81 µM) | 0.1 (≈ 0.195 µM) | 4 (≈ 7.81 µM) | – | – | – | – |
| Cc1cn([C@H]2CCCN(Cc3ccc(C(=O)O)c(Oc4cccc(Cl)c4)c3)C2)c(=O)[nH]c1=O | 73 | 1.9 | 32 (≈ 68.1 µM) | 1 (≈ 2.13 µM) | 32 (≈ 68.1 µM) | – | – | – | – |
| Cc1cn([C@H]2CCCN([C@H](CC34CC5CC(CC(C5)C3)C4)c3ccc(C(=O)O)c(Oc4cccc(Br)c4)c3)C2)c(=O)[nH]c1=O | 1.1 | 0.1 | 0.1 (≈ 0.151 µM) | 0.03 (≈ 0.0453 µM) | 0.25 (≈ 0.377 µM) | 2.5 | – | – | – |
| CCC[C@H](c1ccc(C(=O)O)c(Oc2cccc(Cl)c2)c1)N1CCC[C@H](n2cc(C)c(=O)[nH]c2=O)C1 | 8.3 | 0.3 | 1 (≈ 1.95 µM) | 0.05 (≈ 0.0977 µM) | 1 (≈ 1.95 µM) | – | > 64 | > 64 | 150000 |
| Cc1cn([C@H]2CCCN([C@@H](CC(C)C)c3ccc(C(=O)O)c(Oc4cccc(Cl)c4)c3)C2)c(=O)[nH]c1=O | 13.5 | 0.6 | 2 (≈ 3.8 µM) | 0.05 (≈ 0.0951 µM) | 2 (≈ 3.8 µM) | 0.9 | – | – | – |
| Cc1cn([C@H]2CCCN([C@H](CC3CCCCC3)c3ccc(C(=O)O)c(Oc4cccc(Cl)c4)c3)C2)c(=O)[nH]c1=O | 0.7 | < 0.1 | 0.1 (≈ 0.177 µM) | 0.01 (≈ 0.0177 µM) | 0.25 (≈ 0.442 µM) | – | – | – | – |
| Cc1cccc(Oc2cc(CN3CCC[C@H](n4cc(C)c(=O)[nH]c4=O)C3)ccc2C(=O)O)c1 | 114 | 8 | 128 (≈ 285 µM) | 4 (≈ 8.9 µM) | 64 (≈ 142 µM) | – | – | – | – |
| CCCC(C)(C)C[C@H](c1ccc(C(=O)O)c(Oc2cccc(Cl)c2)c1)N1CCC[C@H](n2cc(C)c(=O)[nH]c2=O)C1 | 0.7 | 0.3 | 0.06 (≈ 0.106 µM) | 0.06 (≈ 0.106 µM) | 0.25 (≈ 0.44 µM) | 2 | – | – | – |
| Cc1cn([C@H]2CCCN([C@H](CC(C)C)c3ccc(C(=O)O)c(Oc4cccc(Cl)c4)c3)C2)c(=O)[nH]c1=O | – | < 0.2 | 1 (≈ 1.9 µM) | 0.03 (≈ 0.057 µM) | 1 (≈ 1.9 µM) | 0.9 | – | – | – |
| Cc1ccc(Oc2cccc(CN3CCCC(n4cc(C)c(=O)[nH]c4=O)C3)c2)cc1 (racemic) | 59000 | 6000 | – | – | – | – | – | – | – |
| Cc1cn(C2CCCN(Cc3cccc(Oc4ccc(Cl)cc4)c3)C2)c(=O)[nH]c1=O (racemic) | 35000 | 1300 | – | – | – | – | – | – | – |
| CC[C@@H](c1ccc(C(=O)O)c(Oc2cccc(Cl)c2)c1)N1CCC[C@H](n2cc(C)c(=O)[nH]c2=O)C1 | 18.3 | 3 | 4 (≈ 8.03 µM) | 0.25 (≈ 0.502 µM) | 2 (≈ 4.02 µM) | 0.2 | – | – | – |
| Cc1cn([C@H]2CCCN(Cc3ccc(C(=O)O)c(Oc4cccc(F)c4)c3)C2)c(=O)[nH]c1=O | 339 | 28 | 128 (≈ 282 µM) | 32 (≈ 70.6 µM) | 128 (≈ 282 µM) | -1 | – | – | – |
| Cc1cn([C@H]2CCCN(Cc3ccc(C(=O)O)c(Oc4cccc(C(F)(F)F)c4)c3)C2)c(=O)[nH]c1=O | – | 10 | 64 (≈ 127 µM) | 4 (≈ 7.94 µM) | 64 (≈ 127 µM) | -0.38 | > 64 | > 64 | > 200000 |
| CC[C@H](c1ccc(C(=O)O)c(Oc2cccc(Cl)c2)c1)N1CCC[C@H](n2cc(C)c(=O)[nH]c2=O)C1 (racemic) | 13.7 | 0.6 | 2 (≈ 4.02 µM) | 0.1 (≈ 0.201 µM) | 2 (≈ 4.02 µM) | 0.2 | – | – | – |

| Compound | IC50 [1] [nM] | IC50 [2] [nM] | MIC (Staphylococcus aureus [3]) [µg/mL] | MIC (Streptococcus pneumoniae) [µg/mL] | MIC (Staphylococcus aureus [4]) [µg/mL] | logD [5] | MIC (Candida albicans) [µg/mL] | MCC [6] [µg/mL] | IC50 (Thymidylate kinase) [nM] |
| --- | --- | --- | --- | --- | --- | --- | --- | --- | --- |
| Cc1cn([C@H]2CCCN(Cc3cccc(Oc4cccc(Cl)c4)c3)C2)c(=O)[nH]c1=O | 1200 | 150 | – | – | – | – | – | – | – |
| Cc1cn([C@H]2CCCN([C@H](CC3CCOCC3)c3ccc(C(=O)O)c(Oc4cccc(Cl)c4)c3)C2)c(=O)[nH]c1=O | 1.6 | < 0.1 | 8 (≈ 14.1 µM) | 0.1 (≈ 0.176 µM) | 16 (≈ 28.2 µM) | -0.25 | – | – | – |
| Cc1cn([C@@H]2CCCN(Cc3cccc(Oc4ccc(Cl)cc4)c3)C2)c(=O)[nH]c1=O | > 200000 | 5100 | – | – | – | – | – | – | – |
| Cc1cn([C@H]2CCCN([C@@H](C)c3ccc(C(=O)O)c(Oc4cccc(Cl)c4)c3)C2)c(=O)[nH]c1=O | 29.3 | 1 | 8 (≈ 16.5 µM) | 0.25 (≈ 0.517 µM) | 8 (≈ 16.5 µM) | -0.3 | – | – | – |
| Cc1ccc(Oc2cccc(CN3CCC[C@H](n4cc(C)c(=O)[nH]c4=O)C3)c2)cc1Cl | 1900 | 1000 | – | – | – | – | – | – | – |
| Cc1cn([C@@H]2CCCN(Cc3cccc(Oc4ccc(Cl)c(Cl)c4)c3)C2)c(=O)[nH]c1=O | > 200000 | 18000 | – | – | – | – | – | – | – |
| Cc1cn(C2CCCN(Cc3cccc(Oc4cccc(C(F)(F)F)c4)c3)C2)c(=O)[nH]c1=O (racemic) | – | 15000 | – | – | – | – | – | – | – |
| Cc1cn([C@H]2CCCN(Cc3cccc(Oc4cc(Cl)cc(Cl)c4)c3)C2)c(=O)[nH]c1=O | 1500 | 400 | – | – | – | – | – | – | – |
| Cc1cn([C@H]2CCCN([C@@H](CC(C)(C)C)c3ccc(C(=O)O)c(Oc4cccc(Br)c4)c3)C2)c(=O)[nH]c1=O | 2.8 | 0.6 | 1 (≈ 1.71 µM) | 0.03 (≈ 0.0513 µM) | 2 (≈ 3.42 µM) | 1.2 | – | – | – |
| Cc1cn([C@H]2CCCN(Cc3cccc(Oc4ccc(Cl)cc4)c3)C2)c(=O)[nH]c1=O | 8500 | 400 | – | – | – | – | – | – | – |
| Cc1cn([C@H]2CCCN(Cc3cccc(Oc4ccc(Cl)c(Cl)c4)c3)C2)c(=O)[nH]c1=O | 2600 | 400 | – | – | – | – | – | – | – |
| CCC(CC)C[C@H](c1ccc(C(=O)O)c(Oc2cccc(Cl)c2)c1)N1CCC[C@H](n2cc(C)c(=O)[nH]c2=O)C1 | < 3 | 0.1 | 0.1 (≈ 0.18 µM) | 0.02 (≈ 0.0361 µM) | 0.25 (≈ 0.451 µM) | 1.7 | – | – | – |
| Cc1cccc(Oc2cccc(CN3CCC[C@H](n4cc(C)c(=O)[nH]c4=O)C3)c2)c1 | 2700 | 300 | – | – | – | – | – | – | – |
| Cc1cn([C@H]2CCCN(Cc3cccc(Oc4cccc(Br)c4)c3)C2)c(=O)[nH]c1=O | 600 | 100 | – | – | – | – | – | – | – |
| Cc1cn([C@H]2CCCN(Cc3cccc(Oc4cc(F)cc(Cl)c4)c3)C2)c(=O)[nH]c1=O | 2100 | 100 | – | – | – | – | – | – | – |
| CCC(C)(CC)C[C@H](c1ccc(C(=O)O)c(Oc2cccc(Br)c2)c1)N1CCC[C@H](n2cc(C)c(=O)[nH]c2=O)C1 | 1.3 | 0.3 | 0.03 (≈ 0.049 µM) | 0.03 (≈ 0.049 µM) | 0.1 (≈ 0.163 µM) | 2 | – | – | – |
| Cc1cn([C@H]2CCCN(Cc3ccc(C(=O)O)c(Oc4cccc(Br)c4)c3)C2)c(=O)[nH]c1=O | 27 | 1 | 32 (≈ 62.2 µM) | 1 (≈ 1.94 µM) | 16 (≈ 31.1 µM) | -0.51 | – | – | – |

Source: ChEMBL document CHEMBL2177095, “Discovery of selective and potent inhibitors of gram-positive bacterial thymidylate kinase (TMK)” (J Med Chem, 2012)
